Data set [1] deals with LoVo. As to the kind of experiment: Antiproliferative activity against human LoVo cells assessed as reduction in cell viability after 72 hrs by SRB assay. The data set is classed as functional, cell-based. A digest of the protocol:
(§1)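 Human colon adenocarcinoma LoVo cells and their doxorubicin-resistant subline LoVo/DX. Growth was read by sulforhodamine B (SRB) staining. IC50 values are means ± SD from at least three experiments, each in triplicate.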
Background: The SRB assay estimates cell density from bound dye.

Data set [2] is described as follows: Antiproliferative activity against human LoVo/DX cells assessed as reduction in cell viability after 72 hrs by SRB assay. The data set is classed as functional, cell-based. A digest of the protocol: as §1
Data set [3] is described as follows: Potency index, ratio of IC50 for doxorubicin to IC50 for test compound against human LoVo/DX cells assessed as reduction in cell viability after 72 hrs by SRB assay. The data set is classed as functional.
Another data set concerns the target Histone deacetylase. As to the kind of experiment: Inhibition of HDAC in human LoVo/DX cells using Boc-Lys(Ac)-AMC as substrate assessed as release of AMC pre-incubated for 15 mins followed by substrate addition measured after 3 hrs by indirect spectrofluorometric assay. The data set is classed as cell-based. The gist of the method: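 Crude enzyme was LoVo/DX cell lysate. HDAC activity was read by an indirect spectrofluorometric assay, and IC50 was determined on the lysate.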

In another data set the test system is BALB/3T3. As to the kind of experiment: Cytotoxicity against mouse BALB/3T3 cells after 72 hrs by SRB assay. The data set is classed as cell-based. Particulars: BALB/3T3, 72 h; call rule not given here.
The subject of data set [4] is Mus musculus. As to the kind of experiment: Toxicity in Balb/c mouse assessed as changes in body weight at 900 umol/kg. The data set is classed as organism-based. The note with it: in vivo. The gist of the method:
(§2)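 Preliminary in vivo toxicity study in Balb/c mice given high doses (900 µmol/kg b.w.). Toxicity was judged from body weight changes, blood morphology and blood biochemical analysis.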

Data set [5] concerns Mus musculus. As to the kind of experiment: Toxicity in Balb/c mouse assessed as changes in blood morphology at 900 umol/kg. The data set is classed as organism-based. Particulars: in vivo. The gist of the method:
as §2

Data set [6] relates to Mus musculus. As to the kind of experiment: Toxicity in Balb/c mouse assessed as changes in blood biochemical parameters at 900 umol/kg. The data set is classed as organism-based. The note with it: in vivo. The gist of the method:
as §2

Data set [7] has as its system LoVo. Put plainly: Selectivity index, ratio of IC50 for mouse BALB/3T3 cells to IC50 for human LoVo cells. The data set is classed as functional.
Data set [8] is described as follows: Selectivity index, ratio of IC50 for mouse BALB/3T3 cells to IC50 for human LoVo/DX cells. The data set is classed as functional.
Data set [9] has as its system LoVo. Put plainly: Selectivity index, ratio of IC50 for human LoVo/DX cells to IC50 for human LoVo cells. The data set is classed as functional.
[10] abbreviates: Homo sapiens, LoVo, 72 h, read-out: IC50.

SMILES strings stand for the structures.

`S=C=NCCCCN=C=S`: the IC50 in the data set on LoVo [1] (setting [10]) was found to be 1.88 µM; in data set [2], 2.35 µM. In [3], the “Ratio IC50” value is recorded as 3.

`CCCCCNC(=S)SC[C@H](NC(C)=O)C(=O)O`: the IC50 in the data set with LoVo [1] (setting [10]) came to 36.6 µM; in data set [2], 42.8 µM; on Histone deacetylase, 3200 µM; in the data set with BALB/3T3, 48.5 µM.

With `S=C=NCCCN=C=S`, the IC50 with LoVo [1] (setting [10]) was found to be 1.84 µM; in [2], 2.44 µM.

For `CC(=O)N[C@@H](CSC(=S)NCCCCNC(=S)SC[C@H](NC(C)=O)C(=O)O)C(=O)O`, the IC50 in the data set on LoVo [1] (setting [10]) amounted to 2.02 µM; in [2] it was 4.84 µM; at Histone deacetylase, 2330 µM; in the data set on BALB/3T3 it was 5.54 µM. Also, the Activity entry in the data set on Mus musculus [4], with Mus musculus [5] and in the data set with Mus musculus [6] was “Non-toxic” in each case.

As to `COc1ccc(CNC(=S)SC[C@H](NC(C)=O)C(=O)O)cc1`, the IC50 in the data set on LoVo [1] (setting [10]) turned out to be 3.7 µM; in data set [2], 4.2 µM; on Histone deacetylase it was 2940 µM; in the data set with BALB/3T3 it was 6.9 µM.

As to `CC(=O)N[C@@H](CSC(=S)NCCCC(C)CNC(=S)SC[C@H](NC(C)=O)C(=O)O)C(=O)O` (some centres not stated), the IC50 in the data set on LoVo [1] (setting [10]) was 7.15 µM; in data set [2], 6.6 µM; on Histone deacetylase, 2190 µM; with BALB/3T3, 7.99 µM.

Consider `CC(=O)N[C@@H](CSC(=S)Nc1ccc(NC(=S)SC[C@H](NC(C)=O)C(=O)O)cc1)C(=O)O`, for which the 50% inhibitory concentration (IC50) is 23.5 µM in the data set with LoVo [1] (setting [10]), 19.4 µM in data set [2], 290 µM on Histone deacetylase and 79.5 µM with BALB/3T3. For the same compound, the “Ratio IC50” value (with LoVo [7]; in [8]) was 3 each time.

`CC(=O)N[C@@H](CSC(=S)NCCCNC(=S)SC[C@H](NC(C)=O)C(=O)O)C(=O)O`: the IC50 came out at 4.22 µM in the data set with LoVo [1] (setting [10]), 9.55 µM in data set [2], 5960 µM on Histone deacetylase and 8.65 µM in the data set with BALB/3T3.

For the compound `CC(=O)N[C@@H](CSC(=S)NCCc1ccccc1)C(=O)O`, the 50% inhibitory concentration (IC50) in the data set with LoVo [1] (setting [10]) worked out at 12.7 µM; in data set [2] it was 7.7 µM; on Histone deacetylase it was 3450 µM; with BALB/3T3 it was 25.3 µM.

On to `CC(=O)N[C@@H](CSC(=S)NCCCOCCOCCOCCCNC(=S)SC[C@H](NC(C)=O)C(=O)O)C(=O)O`, for which the half-inhibitory concentration (IC50) in the data set on LoVo [1] (setting [10]) turned out to be 2.59 µM; in data set [2], 7.93 µM; on Histone deacetylase, 4260 µM; in the data set on BALB/3T3 it was 7.15 µM.

As to `CC(=O)N[C@@H](CSC(=S)NC1CCCCC1NC(=S)SC[C@H](NC(C)=O)C(=O)O)C(=O)O` (some centres not stated), the IC50 entry with LoVo [1] (lovo) was “Not Active”; in [2], 473 µM; on Histone deacetylase it was 1660 µM; in the data set on BALB/3T3, 75.2 µM.

On to `Cc1ccc(N=C=S)cc1N=C=S`, for which the IC50 in the data set with LoVo [1] (setting [10]) worked out at 35.2 µM; in [2] it was 47.3 µM.

As for `CC(=O)N[C@@H](CSC(=S)Nc1cccc(NC(=S)SC[C@H](NC(C)=O)C(=O)O)c1)C(=O)O`, the IC50 was above 25 µM with LoVo [1] (setting [10]), above 25 µM in data set [2], 970 µM at Histone deacetylase and above 100 µM in the data set on BALB/3T3.

In the case of `CC(=O)N[C@@H](CSC(=S)NCc1ccccc1)C(=O)O`, the IC50 came to 11.7 µM in the data set with LoVo [1] (setting [10]), 16.8 µM in data set [2], 3440 µM at Histone deacetylase and 23.4 µM in the data set on BALB/3T3.

For `CCCNC(=S)SC[C@H](NC(C)=O)C(=O)O`, the IC50 came to 151 µM in the data set on LoVo [1] (setting [10]), 112 µM in data set [2] and 224 µM in the data set with BALB/3T3.

On to `CC(=O)N[C@@H](CSC(=S)NCC1CCCC(CNC(=S)SC[C@H](NC(C)=O)C(=O)O)C1)C(=O)O` (some centres not stated), for which the IC50 in the data set with LoVo [1] (setting [10]) came out at 11.7 µM; in data set [2] it was 12.8 µM; at Histone deacetylase, 2680 µM; in the data set with BALB/3T3, 5.88 µM. Further, the Ratio IC50 in data set [8] was 0.5.

Turning to `CC(=O)N[C@@H](CSC(=S)Nc1ccc(C)c(NC(=S)SC[C@H](NC(C)=O)C(=O)O)c1)C(=O)O`, the IC50 in the data set on LoVo [1] (setting [10]) turned out to be 20.5 µM; in [2], 22.4 µM; at Histone deacetylase it was 450 µM; in the data set with BALB/3T3, 54.7 µM. For the same compound, the “Ratio IC50” value (in the data set with LoVo [7]; in data set [8]) was 3 each time.

Take `S=C=Nc1cccc(N=C=S)c1`: the half-inhibitory concentration (IC50) in the data set with LoVo [1] (setting [10]) worked out at 46.4 µM; in data set [2] it was 55.7 µM.

For the compound `CC(=O)N[C@@H](CSC(=S)NCCOCCOCCNC(=S)SC[C@H](NC(C)=O)C(=O)O)C(=O)O`, the IC50 with LoVo [1] (setting [10]) was determined as 4.62 µM; in [2], 14.2 µM; on Histone deacetylase it was 4370 µM; with BALB/3T3 it was 6.87 µM. In addition, the Ratio IC50 in [8] was determined as 0.5.

Turning to `CC(=O)N[C@@H](CSC(=S)N[C@H]1CC[C@H](NC(=S)SC[C@H](NC(C)=O)C(=O)O)CC1)C(=O)O`, the IC50 in the data set on LoVo [1] (setting [10]) was 5.21 µM; in [2], 3.45 µM; on Histone deacetylase, 3740 µM; in the data set on BALB/3T3, 7.27 µM.

For `CCCCNC(=S)SC[C@H](NC(C)=O)C(=O)O`, the IC50 with LoVo [1] (setting [10]) turned out to be 130 µM; in data set [2], 134 µM; at Histone deacetylase it was 3460 µM; in the data set with BALB/3T3, 206 µM.

Regarding `COc1ccc(CN=C=S)cc1`, the IC50 amounted to 3.7 µM in the data set on LoVo [1] (setting [10]) and 3.9 µM in data set [2].

As to `CCCCCN=C=S` [1-ISOTHIOCYANATOPENTANE], the IC50 in the data set on LoVo [1] (setting [10]) is 88.3 µM; in [2], 75.2 µM.

Turning to `CC(=O)N[C@@H](CS)C(=O)O` [ACETYLCYSTEINE], the IC50 at Histone deacetylase turned out to be 3160 µM.

For the compound `S=C=NCc1ccccc1` [BENZYL ISOTHIOCYANATE], the IC50 in the data set on LoVo [1] (setting [10]) is 14.5 µM; in [2], 19.8 µM.

Take `S=C=Nc1ccc(N=C=S)cc1` [BITOSCANATE]: the IC50 was 9.41 µM in the data set on LoVo [1] (setting [10]) and 11.6 µM in data set [2].

`CCCCN=C=S` [BUTYL ISOTHIOCYANATE]: the IC50 in the data set with LoVo [1] (setting [10]) is 296 µM; in data set [2] it was 265 µM.

On to `COc1cccc2c1C(=O)c1c(O)c3c(c(O)c1C2=O)C[C@@](O)(C(=O)CO)C[C@@H]3O[C@H]1C[C@H](N)[C@H](O)[C@H](C)O1` [DOXORUBICIN], for which the IC50 was 7.2 µM in [2] and 0.11 µM in the data set with BALB/3T3. Besides, the “Ratio IC50” value with LoVo [9] came out at 48.

With `S=C=NCCc1ccccc1` [PHENETHYLISOTHIOCYANATE], the IC50 in [2] turned out to be 9.8 µM.

Take `CCCN=C=S` [PROPYL ISOTHIOCYANATE]: the IC50 came to 181 µM in the data set on LoVo [1] (setting [10]) and 177 µM in data set [2].

The IC50 is the concentration that gives 50% inhibition.

The record behind these values is ChEMBL document CHEMBL3751671, “Synthesis and biological activity of diisothiocyanate-derived mercapturic acids” (Bioorg Med Chem Lett, 2016).
